Test results as given in ChEMBL document CHEMBL4351007, “Synthesis and biological evaluation of (1,2,4)triazole[4,3-a]pyridine derivatives as potential therapeutic agents for concanavalin A-induced hepatitis” (Eur J Med Chem, 2019).
Active and inactive are the calls of the source. The rule behind the calls is not given here.

How the values were obtained:
L02 = experiment: Cytotoxicity against human LO2 cells assessed as cell viability at 20 uM measured after 24 hrs by MTT assay; format: cell-based; conditions: l02, 24 h
Method in brief: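 LO2 human liver cells (1.5–5 × 10^3 per well) seeded overnight, then exposed to compound for 24 h. MTT (5 mg/mL stock) added for 2–4 h at 37 °C. Formazan dissolved in DMSO and absorbance read at 570 nm. Three replicate experiments.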

RAW264.7 [1] = experiment: Antiinflammatory activity in mouse RAW264.7 cells assessed as LPS-induced nitric oxide level at 20 uM preincubated for 1 hr followed by LPS treatment and measured after 23 hrs by Griess reagent based assay (reference value: 96.06 to 102.81%); format: functional
Method in brief: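 RAW264.7 cells seeded at 1 × 10^5/mL and left overnight. Compound (20 μM) added 1 h before LPS at 1 μg/mL, then 23 h more incubation. Nitrite in supernatant read with Griess reagent at 540 nm and expressed as NO relative to the LPS-only wells (%).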

RAW264.7 [2] = experiment: Antiinflammatory activity against mouse RAW264.7 assessed as decrease in Con-A induced TNF-alpha mRNA expression level at 1 uM measured after 22 hrs by RT-PCR analysis; format: functional, cell-based
Method in brief: (§1)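 RAW264.7 macrophages (DMEM, 10% FBS, 37 °C, 5% CO2) pretreated with Con A for 2 h, then compound at 1 μM for a further 22 h. mRNA quantified by SYBR real-time PCR (95 °C 30 s; 40 cycles of 95 °C 5 s, 60 °C 20 s), normalized to GAPDH, run in triplicate; mean ± SD, n=5.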

Mus musculus [3] = experiment: Antiinflammatory activity in mouse model of Con-A induced autoimmune hepatitis assessed as decrease in serum ALT level at 100 mg/kg, ip measured after 12 hrs relative to control; format: functional; parameters: scale not given: the % may be the effect or the level left
Method in brief: (§2)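 Female BALB/c mice, 6–8 weeks old, SPF housing. Con A 20 mg/kg given i.v., then compound 100 mg/kg i.p. in 40% PEG 400/60% saline; model group received vehicle. Killed at 12 h. Plasma ALT and AST measured on an automatic analyzer. Mean ± SD, n=5; ANOVA with Tukey's test.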

Mus musculus [4] = organism: Mus musculus; experiment: Hepatoprotective activity in mouse model of Con-A induced autoimmune hepatitis assessed as reduction in Con-A induced CD4-positive cells infiltration by […] microscopic analysis; format: functional, organism-based
Method in brief: (§3)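 Livers collected 12 h after Con A 20 mg/kg i.v. plus compound 100 mg/kg i.p. Tissue formalin-fixed, paraffin-embedded and cut into 4–5 μm sections. Sections stained with H&E for light microscopy; further sections immunostained for CD4, CD11b and F4/80 and imaged by fluorescence microscopy.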

RAW264.7 [5] = experiment: Antiinflammatory activity against mouse RAW264.7 assessed as decrease in Con-A induced INF-gamma mRNA expression level at 1 uM measured after 22 hrs by RT-PCR analysis; format: functional, cell-based; method in brief: as §1
RAW264.7 [6] = experiment: Inhibition of MCP-1 mediated chemotaxis in mouse RAW264.7 cells at 20 uM measured after 3 hrs by light microscopic analysis relative to control; format: functional; conditions: for inhibition at 20 µM: RAW264.7, 3 h
Method in brief: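 RAW264.7 cells serum-starved for 3 h, then placed in the upper Transwell chamber in 0.5% BSA medium with compound (20 μM) or DMSO. Lower chamber held 200 ng/mL MCP-1. After 3 h at 37 °C, migrated cells fixed, crystal violet-stained and counted in randomly chosen fields. Inhibitory rate = 1 − N1/(N1+N2); three chambers per condition.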

Mus musculus [7] = organism: Mus musculus; experiment: Hepatoprotective activity in mouse model of Con-A induced autoimmune hepatitis assessed as reduction in Con-A induced CD11b-positive cells infiltration by […] microscopic analysis; format: functional, organism-based; method in brief: as §3
Mus musculus [8] = experiment: Antiinflammatory activity in mouse model of Con-A induced autoimmune hepatitis assessed as decrease in serum AST level at 100 mg/kg, ip measured after 12 hrs relative to control; format: functional; parameters: scale not given: the % may be the effect or the level left; method in brief: as §2
RAW264.7 [9] = experiment: Antiinflammatory activity against mouse RAW264.7 assessed as decrease in Con-A induced […] IL-10 expression level at 1 uM measured after 22 hrs by RT-PCR analysis; format: functional, cell-based; method in brief: as §1
[10] = biological target: Transcription factor p65 (Mus musculus) (UniProt Q04207); experiment: Inhibition of LPS-induced NF-kappaB p65 translocation in mouse RAW264.7 cells incubated for 22 hrs by DAPI staining based laser scanning confocal microscopic analysis; format: cell-based
Method in brief: (§4)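 RAW264.7 cells (2×10^4/well) seeded overnight and stimulated for 2 h with Con A (0.6 μM) or LPS (1 μg/mL), then compound at various concentrations for 22 h. Cells fixed in paraformaldehyde, permeabilized with Triton X-100 and blocked in BSA. Stained with anti-p65 and FITC secondary antibody, nuclei with DAPI; imaged by confocal microscopy.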

[11] = biological target: Transcription factor p65 (Mus musculus) (UniProt Q04207); experiment: Inhibition of Con A-induced NF-kappaB p65 translocation in mouse RAW264.7 cells incubated for 22 hrs by DAPI staining based laser scanning confocal microscopic analysis; format: cell-based; method in brief: as §4
Mus musculus [12] = experiment: Antiinflammatory activity in mouse model of Con-A induced autoimmune hepatitis assessed as of MDSC accumulation at 100 mg/kg by flow cytometry analysis (reference value: 11.31%); format: functional
Method in brief: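 Female BALB/c mice given Con A 20 mg/kg i.v. plus compound 100 mg/kg i.p. (PEG 400/saline vehicle), livers taken at 12 h. Liver single-cell suspensions prepared by mechanical disruption and 1 mg/mL collagenase I digestion, with red cells lysed. 1×10^6 cells stained for CD11b and Gr-1; MDSC percentage determined by flow cytometry.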

RAW264.7 [13] = experiment: Antiinflammatory activity against mouse RAW264.7 assessed as decrease in Con-A induced IL-6 mRNA expression level at 1 uM measured after 22 hrs by RT-PCR analysis; format: functional, cell-based; method in brief: as §1
Mus musculus [14] = organism: Mus musculus; experiment: Hepatoprotective activity in mouse model of Con-A induced autoimmune hepatitis assessed as reduction in Con-A induced F4/80-positive cells infiltration by […] microscopic analysis; format: functional, organism-based; method in brief: as §3
Mus musculus [15] = organism: Mus musculus; experiment: Hepatoprotective activity in mouse model of Con-A induced autoimmune hepatitis assessed as decrease in necrosis of hepatocytes by H and E staining based […] microscopic analysis; format: functional, organism-based; method in brief: as §3

Chain of Transcription factor p65 (Mus musculus) (Q04207 whole entry): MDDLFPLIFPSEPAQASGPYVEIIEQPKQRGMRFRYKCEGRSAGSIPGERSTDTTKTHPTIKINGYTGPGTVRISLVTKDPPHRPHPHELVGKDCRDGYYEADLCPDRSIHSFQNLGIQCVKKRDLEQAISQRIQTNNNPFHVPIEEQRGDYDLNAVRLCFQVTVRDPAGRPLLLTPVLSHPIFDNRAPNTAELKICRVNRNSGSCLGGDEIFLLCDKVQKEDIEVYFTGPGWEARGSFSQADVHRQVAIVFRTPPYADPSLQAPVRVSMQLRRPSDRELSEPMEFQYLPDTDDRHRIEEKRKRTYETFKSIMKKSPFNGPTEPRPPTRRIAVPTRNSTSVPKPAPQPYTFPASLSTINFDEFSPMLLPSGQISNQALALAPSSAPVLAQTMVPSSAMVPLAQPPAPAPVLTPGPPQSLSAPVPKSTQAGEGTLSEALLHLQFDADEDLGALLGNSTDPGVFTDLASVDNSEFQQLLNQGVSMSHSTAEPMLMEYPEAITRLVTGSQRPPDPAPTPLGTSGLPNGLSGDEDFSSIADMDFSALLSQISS

| Structure (SMILES) | Activity (L02) | Activity (RAW264.7 [1]) | further results |
| --- | --- | --- | --- |
| CCCOc1ccc(Cl)cc1-c1cc(NC(C)=O)c2nnc(C)n2c1 | Non-Toxic | 49.05% | – |
| CCS(=O)(=O)Nc1cc(-c2ccccc2)cn2c(C)nnc12 | Non-Toxic | 44.44% | – |
| CCS(=O)(=O)Nc1cc(-c2cc(C)ccc2OC)cn2c(C)nnc12 | Non-Toxic | 45.48% | – |
| CC(=O)Nc1cc(-c2ccccc2)cn2c(C)nnc12 | Non-Toxic | 44.71% | – |
| CC(=O)Nc1cc(-c2cccc(OC(F)(F)F)c2)cn2c(C)nnc12 | Non-Toxic | 49.52% | – |
| CCS(=O)(=O)Nc1cc(-c2ccccc2OCc2ccccc2)cn2c(C)nnc12 | Non-Toxic | 72.57% | – |
| COc1ccc(F)cc1-c1cc(NC(=O)c2ccc(OCc3ccccc3)cc2Cl)c2nnc(C)n2c1 | Non-Toxic | 32.06% | – |
| CCOc1ccc(C(=O)Nc2cc(-c3cc(F)ccc3OC)cn3c(C)nnc23)cc1 | Non-Toxic | 28.01% | Activity (RAW264.7 [2]): Active; Activity (Mus musculus [3]): 65.39%; Activity (Mus musculus [4]): Active; Activity (RAW264.7 [5]): Active; inhibition at 20 µM (RAW264.7 [6]): 52.6%; Activity (Mus musculus [7]): Active; Activity (Mus musculus [8]): 52.52%; Activity (RAW264.7 [9]): Active; inhibition [10]: Dose-dependent effect; Activity [11]: Dose-dependent effect; Activity (Mus musculus [12]): 8.39%; Activity (RAW264.7 [13]): Active; Activity (Mus musculus [14]): Active; Activity (Mus musculus [15]): Active |
| CCS(=O)(=O)Nc1cc(-c2cc(Cl)ccc2OCc2ccccc2)cn2c(C)nnc12 | Non-Toxic | 26.01% | inhibition (RAW264.7 [6]): Active |
| COc1ncccc1-c1cc(NC(C)=O)c2nnc(C)n2c1 | Non-Toxic | 54.04% | – |
| CC(=O)Nc1cc(-c2ccccc2-c2ccccc2)cn2c(C)nnc12 | Non-Toxic | 49.03% | – |
| CCOc1cc(F)ccc1-c1cc(NS(=O)(=O)CC)c2nnc(C)n2c1 | Non-Toxic | 34.85% | – |
| CCCOc1ccc(Cl)cc1-c1cc(NC(=O)c2ccccc2F)c2nnc(C)n2c1 | Non-Toxic | 77.73% | – |
| CC(=O)Nc1cc(-c2ccccc2C(F)(F)F)cn2c(C)nnc12 | Non-Toxic | 42.36% | – |
| CCOc1cc(F)ccc1-c1cc(NC(C)=O)c2nnc(C)n2c1 | Non-Toxic | 65.85% | – |
| O=C1NC(=O)/C(=C/c2ccc3nccnc3c2)S1 | – | – | inhibition at 20 µM (RAW264.7 [6]): 40.5% |
| COc1cccc(-c2cc(NC(C)=O)c3nnc(C)n3c2)c1 | Non-Toxic | 55.3% | – |
| Cc1nnc2c(NC(=O)c3ccc(F)cc3)cc(-c3ccc(Cl)cc3)cn12 | Non-Toxic | 42.88% | – |

| Structure (SMILES) | Activity (L02) | Activity (RAW264.7 [1]) | further results |
| --- | --- | --- | --- |
| COc1ccc(F)cc1-c1cc(NC(=O)c2c(F)cccc2F)c2nnc(C)n2c1 | Non-Toxic | 61.96% | – |
| CC(=O)Nc1cc(-c2ccc(CN3CCOCC3)cc2)cn2c(C)nnc12 | Non-Toxic | 42.4% | – |
| CCS(=O)(=O)Nc1cc(-c2cccc(C(F)(F)F)c2)cn2c(C)nnc12 | Non-Toxic | 27.18% | – |
| CCS(=O)(=O)Nc1cccc(-c2cc(NS(=O)(=O)CC)c3nnc(C)n3c2)c1 | Non-Toxic | 41.19% | – |
| CC(=O)Nc1cc(-c2ccccc2Cl)cn2c(C)nnc12 | Non-Toxic | 48.41% | – |
| CCOc1ccc(C)cc1-c1cc(NC(C)=O)c2nnc(C)n2c1 | Non-Toxic | 32.07% | – |
| CCS(=O)(=O)Nc1cc(-c2ccccc2C(F)(F)F)cn2c(C)nnc12 | Non-Toxic | 58.67% | – |
| CC(=O)Nc1cc(-c2cc(Cl)ccc2OCc2ccccc2)cn2c(C)nnc12 | Non-Toxic | 27.05% | – |
| Cc1nnc2c(NC(=O)c3cccc(C(F)(F)F)c3)cc(-c3ccc(Cl)cc3)cn12 | Non-Toxic | 30.98% | – |
| CCOc1cc(F)ccc1-c1cc(NC(=O)C2CCCCC2)c2nnc(C)n2c1 | Non-Toxic | 37.8% | inhibition (RAW264.7 [6]): Active |
| CCS(=O)(=O)Nc1cccc(-c2cc(NC(C)=O)c3nnc(C)n3c2)c1 | Non-Toxic | 64.96% | – |
| CCS(=O)(=O)Nc1cc(-c2cccnc2OC)cn2c(C)nnc12 | Non-Toxic | 49.93% | – |
| CC(=O)Nc1cc(-c2ccccc2F)cn2c(C)nnc12 | Non-Toxic | 83.06% | – |
| COc1ccc(C)cc1-c1cc(NC(C)=O)c2nnc(C)n2c1 | Non-Toxic | 58.83% | – |
| CCS(=O)(=O)Nc1cccc(-c2cc([N+](=O)[O-])c3nnc(C)n3c2)c1 | Non-Toxic | 26.74% | – |
| COc1ncccc1-c1cc(NC(=O)C2CCCCC2)c2nnc(C)n2c1 | Non-Toxic | 49.99% | – |
| CCS(=O)(=O)Nc1cc(-c2ccccc2-c2ccccc2)cn2c(C)nnc12 | Non-Toxic | 62.68% | – |
| CCS(=O)(=O)Nc1cc(-c2ccccc2Cl)cn2c(C)nnc12 | Non-Toxic | 152.42% | – |
